# Screening data: PubChem, several laboratories
# Most compounds without a hit are left out; they make up all but 0.7% or so of the library.
# Vif inh = HIV Vif self-association inhibitors, primary screen, imaging, HEK293T, single point; HEK293T cells, Vif self-association by quenched fluorescence, 24 h; AID 602346, 2012; 340,000 tested, 0.35% active; inhibition, % at 7.49 µM; in the data active means inhibition above about 50%, passing the limit was not always enough
# CaV13 ICDI inh = Primary screen for inhibitors of IQ motif and Ca2+-dependent inactivation inhibitor domain binding in CACNA1D, Förster resonance energy transfer in living cells, …. HEK cells, CFP/YFP FRET ICDI-IQ, plate reader, 10 min; percent FRET-ratio fall versus neutral wells. inhibition, % at 12.3 µM. 340,000 tested, 0.098% active;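 active means mean replicate inhibition of at least 30% and at least 1% of replicates passing that level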;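 further: 0% = median of the neutral control wells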
# GC-A act = GC-A stimulated cGMP production enhancers – HEK293 GC-A cells, cGMP TR-FRET, EC30 ANP, primary screen. Atrial natriuretic peptide receptor 1 (Homo sapiens), P16066. 0% at EC30 ANP, 100% saturating ANP. activation, % at 10 µM. 370,000 tested, 0.14% active; in the data active means activation above about 40%
# GC-B act = human GC-B receptor activators, primary screen, HEK293 GC-B cells, cGMP TR-FRET, EC30 CNP; 370,000 tested, 0.11% active; AID 1920062, 2024; activation, % at 10 µM; 0% at EC30 CNP, 100% saturating CNP;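 active means activation at 10 µM reaching about 35% in either raw or pattern-adjusted values, limit read from the data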
# XiGFP reactiv = activators of inactive X chromosome reactivation, primary screen, imaging, XiGFP fibroblasts, GFP high-content imaging, set 2; XiGFP mouse fibroblasts, % GFP-positive cells imaging, 3 d; cells co-treated with 5-aza-dC sensitizer; scaled so ellipticine positive control = 100%; activation, % at 7.58 µM; 360,000 tested, 0.055% active; AID 743238, 2013;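 active means mean normalized replicate activation at least 10% and every replicate at or above 10%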;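 further: 0% = median of on-plate neutral control wells and 100% = ellipticine 6 µM median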
#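 Schedule: 3 d treatment, 15 min room-temperature fixation; system: 68-5-11 XiGFP fibroblast line; buffer or medium: DMEM plus 5-aza-dC sensitizer; control set: ellipticine 6 µM positive control; compound: one concentration, pinned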
# Glyco luc inh = increase of ERlucT glycosylation luciferase signal, primary screen, N-linked glycosylation inhibitor project, D54 ERlucT cells, luminescence, set 2; D54 ERlucT glycosylation luciferase reporter, 24 h; percent of 100 nM tunicamycin response; 360,000 tested, 0.23% active; reporter increase, % at 12.5 µM; AID 588692, 2011;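 active means mean luciferase reporter signal, scaled so untreated is 0 and the glycosylation-blocking control 100, at or above a set limit in every replicate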;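 further: luciferase carries N-glycosylation sites so blocking glycosylation raises the light; 0% = median of neutral control wells and 100% = median of 100 nM tunicamycin wells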
# * marks the source's active call; other numbers are inactive results; u = inconclusive; x = no result shown.
SMILES,Vif inh,CaV13 ICDI inh,GC-A act,GC-B act,XiGFP reactiv,Glyco luc inh
CCN(CC)c1nc2c(c(=O)[nH]c(=O)n2C)n1Cc1ccccc1,10.3,-6.5,-3.5,-10.3,0.0,-0.6
COc1ccc(-n2c(SCC(=O)Nc3ccc(NC(C)=O)cc3)nc3c([nH]c4ccccc43)c2=O)cc1OC,1.3,-4.8,1.4,4.4,-0.1,8.7
COCC(=O)N1CC2(CCN(C(C)=O)CC2)c2c([nH]c3cc(OC)ccc23)[C@@H]1CO,x,x,x,x,0.3,x
COc1ccc(S(=O)(=O)N(C)C[C@H]2Oc3ccc(N(C)C)cc3C(=O)N([C@H](C)CO)C[C@H]2C)cc1,x,x,x,x,0.1,x
Cc1ccc(C(=O)NC(=C(Cl)Cl)S(=O)(=O)c2ccccc2)cc1,-0.2,-18.1,-1.7,0.6,0.2,u
COc1ccc(-n2c(SCC(=O)Nc3cc(C)on3)nc3c([nH]c4ccccc43)c2=O)cc1OC,2.5,-1.8,71.5*,-4.5,0.2,-2.9
ClCc1nc2ccccc2c2ccccc12,-2.4,-7.9,-1.4,-3.5,0.1,63.0*
COc1ccc(NC(=O)N(C)C[C@@H]2Oc3ccc(NC(=O)Nc4cccc5ccccc45)cc3C(=O)N([C@@H](C)CO)C[C@H]2C)cc1,x,x,x,x,-0.1,x
O=C(Cc1cccs1)Nc1ccc(-c2nc3ccccc3[nH]2)cc1,35.6,-4.5,10.1,8.8,x,33.2*
Cc1ccc(-c2cc(C(F)F)n3ncc(C(=O)Nc4c(C)nn(Cc5c(Cl)cccc5Cl)c4C)c3n2)cc1,28.3,-5.0,-0.6,-4.4,x,-0.3
Cc1csc(NC(=O)c2cc3c(s2)-c2ccccc2OC3)n1,-28.6,-6.5,-3.4,-15.8,0.0,-4.1
COc1ccccc1N(C)c1cc2c(c3c1ccn3C)C1CCC2C1 (stereo not drawn),-4.5,-10.4,6.6,-3.3,11.7*,-1.5
CCOC(=O)N(C)C[C@H]1OCc2ccccc2-c2ccccc2C(=O)N([C@H](C)CO)C[C@H]1C,x,x,x,x,0.1,x
CCOc1ccc(NC(=O)CN(C)C(=O)CCCNC(=O)c2ccc(Cl)cc2)cc1OCC,0.4,32.4*,2.2,8.7,-0.1,5.1
Cc1ccc(NCCN(C)C)c2c(=O)c3cc(O)ccc3sc12,-3.7,-11.2,-10.5,-11.2,-0.1,62.5*
CC(=O)OCCNc1cc(Sc2nc3ccccc3[nH]2)c2nonc2c1[N+](=O)[O-],-10.1,-6.5,35.9,19.9,17.0*,-1.5
O=C(OCn1ncc(Cl)c(Cl)c1=O)c1ccccc1Cl,11.3,-4.3,43.0*,32.6,x,-24.8
COc1ccccc1Nc1nnc(C)c(=O)[nH]1,73.0*,-4.3,-0.4,4.5,x,1.8
CCCN1C(=O)/C(=C/c2ccc(N3CCOCC3)cc2)NC1=S,-0.8,-59.3,11.1,5.5,0.4,1.9
CC(CN)(NS(=O)(=O)c1ccccc1)c1ccccc1 (stereo not drawn),66.3*,-2.4,-6.9,-7.6,-0.1,-1.2
O=C(COc1ccc(C(=O)c2ccccc2)cc1)NCc1ccc(F)cc1,6.0,-5.4,-2.9,-3.5,0.5,28.7*
Cn1c(=N)c(S(=O)(=O)c2ccccc2)cc2c(=O)n3ccccc3nc21,18.6,34.5*,10.2,-4.2,x,-0.8
O=C(Cn1ncc(N2CCOCC2)c(Cl)c1=O)c1ccc(Cl)cc1,3.7,-1.2,x,x,0.2,2.2
Cc1ccc(C(=O)Nc2ccccc2C(=O)N2CCCCC2C)cc1 (stereo not drawn),6.3,-5.6,-1.5,2.2,0.3,-0.5
